tested on: not listed separately; assay: Cytotoxicity against human RD cells assessed as reduction in cell viability measured after 4 days by MTS/PMS assay; type: toxicity, cell-based; conditions: time 4 day

Question: For `O=C[C@H](C[C@@H]1CCNC1=O)NC(=O)[C@H](Cc1ccccc1)NC(=O)/C=C/c1ccccc1`, which CC50 at 96 h is on record?
Answer: > 100 µM

Question: With `Cc1nc2ccccc2nc1C(=O)N[C@@H](Cc1ccccc1)C(=O)N[C@H](C=O)C[C@@H]1CCNC1=O` as the compound, how does the CC50 at 96 h read?
Answer: > 100 µM

Question: With `O=C[C@H](C[C@@H]1CCNC1=O)NC(=O)[C@H](Cc1ccccc1)NC(=O)C1=Cc2cc(Cl)ccc2OC1` as the compound, how does the CC50 at 96 h read?
Answer: 16.4 µM

Question: Which CC50 at 96 h does the source give for `Cc1cc(C(=O)N[C@H](C(=O)N[C@@H](Cc2ccccc2)C(=O)N[C@H](C=O)C[C@@H]2CCNC2=O)C(C)C)no1` here?
Answer: > 100 µM

Question: With `CCOC(=O)/C=C/[C@H](C[C@@H]1CCNC1=O)NC(=O)[C@H](Cc1ccc(F)cc1)NC(=O)[C@@H](NC(=O)c1cc(C)on1)C(C)C` as the compound, how does the CC50 at 96 h read?
Answer: > 100 µM

Question: Which CC50 at 96 h does the source give for `CC(C)[C@H](NC(=O)c1cc2ccccc2o1)C(=O)N[C@@H](Cc1ccccc1)C(=O)N[C@H](C=O)C[C@@H]1CCNC1=O` here?
Answer: > 100 µM

tested on: Coxsackievirus B3; assay: Antiviral activity against Human coxsackievirus B3 infected in Vero cells assessed as reduction in plaque formation treated 2 hrs post viral infection and measured 3 to 4 days post-infection by Giemsa staining based plaque reduction assay; type: functional, organism-based; conditions: Enterovirus B

Question: With `O=C[C@H](C[C@@H]1CCNC1=O)NC(=O)[C@H](Cc1ccccc1)NC(=O)/C=C/c1ccccc1` as the compound, how does the EC50 read?
Answer: 15.9 µM

tested on: not listed separately; assay: Inhibition of Human enterovirus 71 3C-like protease expressed in Escherichia coli BL21 (DE3) cells using Dacyl-KTSAVLQSGFRKMEEdans as fluorogenic substrate incubated for 10 mins by FRET assay; parameters: species or system Enterovirus A71; conditions: not given
Procedure, shortened: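 EV71 3Cpro expressed with N-terminal His-SUMO2 tag, tag cut by SENP2, then purified on Ni-NTA, Q-Sepharose and Superdex200. Enzyme at 5 μM final, preincubated 10 min with serial compound dilutions in 25 mM Tris pH 8.0, 150 mM NaCl, 10% glycerol. Fluorescence read at ex 340/em 490 nm. IC50 (mean ± SD, ≥3 experiments) by nonlinear regression.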

Question: Which IC50 does the source give for `O=C[C@H](C[C@@H]1CCNC1=O)NC(=O)[C@H](Cc1ccccc1)NC(=O)/C=C/c1ccccc1` here?
Answer: 4.57 µM

Question: With `Cc1nc2ccccc2nc1C(=O)N[C@@H](Cc1ccccc1)C(=O)N[C@H](C=O)C[C@@H]1CCNC1=O` as the compound, how does the IC50 read?
Answer: 3.04 µM

Question: For `O=C[C@H](C[C@@H]1CCNC1=O)NC(=O)[C@H](Cc1ccccc1)NC(=O)C1=Cc2cc(Cl)ccc2OC1`, which IC50 is on record?
Answer: 4.34 µM

Question: With `Cc1cc(C(=O)N[C@H](C(=O)N[C@@H](Cc2ccccc2)C(=O)N[C@H](C=O)C[C@@H]2CCNC2=O)C(C)C)no1` as the compound, how does the IC50 read?
Answer: 6.73 µM

Question: Which IC50 does the source give for `CCOC(=O)/C=C/[C@H](C[C@@H]1CCNC1=O)NC(=O)[C@H](Cc1ccc(F)cc1)NC(=O)[C@@H](NC(=O)c1cc(C)on1)C(C)C` here?
Answer: 1.89 µM

Question: With `CC(C)[C@H](NC(=O)c1cc2ccccc2o1)C(=O)N[C@@H](Cc1ccccc1)C(=O)N[C@H](C=O)C[C@@H]1CCNC1=O` as the compound, how does the IC50 read?
Answer: 2.43 µM

tested on: rhinovirus B14; assay: Antiviral activity against wild type Human rhinovirus B14 infected in HeLa cells assessed as reduction in virus-induced cytopathic effect incubated for 3 days by MTS/PMS assay; type: functional, organism-based; conditions: Rhinovirus B, 72 h

Question: For `O=C[C@H](C[C@@H]1CCNC1=O)NC(=O)[C@H](Cc1ccccc1)NC(=O)/C=C/c1ccccc1`, which EC50 is on record?
Answer: 1190 nM

tested on: Coxsackievirus A21; assay: Antiviral activity against Human coxsackievirus A21 infected in HeLa cells assessed as reduction in virus-induced cytopathic effect incubated for 3 days by MTS/PMS assay; type: functional, organism-based; conditions: Enterovirus C, 72 h

Question: With `O=C[C@H](C[C@@H]1CCNC1=O)NC(=O)[C@H](Cc1ccccc1)NC(=O)/C=C/c1ccccc1` as the compound, how does the EC50 read?
Answer: 1730 nM

tested on: not listed separately; assay: Inhibition of SARS-CoV2 3C-like protease expressed in Escherichia coli BL21 (DE3) cells using Mca-AVLQSGFR-Lys(Dnp)-Lys-NH2 as fluorogenic substrate incubated for 10 mins by FRET assay; parameters: species or system Severe acute respiratory syndrome coronavirus 2; conditions: not given

Question: Which IC50 does the source give for `Cc1nc2ccccc2nc1C(=O)N[C@@H](Cc1ccccc1)C(=O)N[C@H](C=O)C[C@@H]1CCNC1=O` here?
Answer: 65 nM

Question: With `O=C[C@H](C[C@@H]1CCNC1=O)NC(=O)[C@H](Cc1ccccc1)NC(=O)C1=Cc2cc(Cl)ccc2OC1` as the compound, how does the IC50 read?
Answer: 120 nM

Question: Which IC50 does the source give for `Cc1cc(C(=O)N[C@H](C(=O)N[C@@H](Cc2ccccc2)C(=O)N[C@H](C=O)C[C@@H]2CCNC2=O)C(C)C)no1` here?
Answer: 67 nM

Question: Which IC50 does the source give for `CC(C)[C@H](NC(=O)c1cc2ccccc2o1)C(=O)N[C@@H](Cc1ccccc1)C(=O)N[C@H](C=O)C[C@@H]1CCNC1=O` here?
Answer: 67 nM

tested on: rhinovirus A2; assay: Antiviral activity against wild type Rhinovirus-A02 infected in HeLa cells assessed as reduction in virus-induced cytopathic effect incubated for 3 days by MTS/PMS assay; type: functional, cell-based; conditions: Rhinovirus A, 72 h

Question: Which EC50 does the source give for `O=C[C@H](C[C@@H]1CCNC1=O)NC(=O)[C@H](Cc1ccccc1)NC(=O)/C=C/c1ccccc1` here?
Answer: 6.6 µM

tested on: enterovirus D68; assay: Antiviral activity against Human enterovirus 68 infected in HeLa cells assessed as reduction in virus-induced cytopathic effect incubated for 4 days by MTS/PMS assay; type: functional, organism-based; conditions: Enterovirus D, 96 h

Question: For `O=C[C@H](C[C@@H]1CCNC1=O)NC(=O)[C@H](Cc1ccccc1)NC(=O)/C=C/c1ccccc1`, which EC50 is on record?
Answer: 80 nM

tested on: Enterovirus A71; assay: Antiviral activity against Human enterovirus 71 BrCr infected in human RD cells assessed as reduction in virus-induced cytopathic effect incubated for 4 days by MTS/PMS assay; type: functional, organism-based; conditions: Enterovirus A, 96 h
Procedure, shortened: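 RD cells (2.5 × 10^4/well) adhered overnight, then infected with EV71 BrCr and given serial compound dilutions. Incubated 4 days, until full CPE in virus controls. Viability by MTS/PMS, absorbance at 498 nm after 1–2 h at 37 °C. Normalised to infected and uninfected untreated controls; EC50 by curve fitting.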

Question: Which EC50 does the source give for `O=C[C@H](C[C@@H]1CCNC1=O)NC(=O)[C@H](Cc1ccccc1)NC(=O)/C=C/c1ccccc1` here?
Answer: 100 nM

Question: For `Cc1nc2ccccc2nc1C(=O)N[C@@H](Cc1ccccc1)C(=O)N[C@H](C=O)C[C@@H]1CCNC1=O`, which EC50 is on record?
Answer: 370 nM

Question: For `O=C[C@H](C[C@@H]1CCNC1=O)NC(=O)[C@H](Cc1ccccc1)NC(=O)C1=Cc2cc(Cl)ccc2OC1`, which EC50 is on record?
Answer: 70 nM

Question: With `Cc1cc(C(=O)N[C@H](C(=O)N[C@@H](Cc2ccccc2)C(=O)N[C@H](C=O)C[C@@H]2CCNC2=O)C(C)C)no1` as the compound, how does the EC50 read?
Answer: 90 nM

Question: For `CCOC(=O)/C=C/[C@H](C[C@@H]1CCNC1=O)NC(=O)[C@H](Cc1ccc(F)cc1)NC(=O)[C@@H](NC(=O)c1cc(C)on1)C(C)C`, which EC50 is on record?
Answer: 11 nM

Question: For `CC(C)[C@H](NC(=O)c1cc2ccccc2o1)C(=O)N[C@@H](Cc1ccccc1)C(=O)N[C@H](C=O)C[C@@H]1CCNC1=O`, which EC50 is on record?
Answer: 96 nM

tested on: not listed separately; assay: Cytotoxicity against African green monkey Vero E6 cells assessed as reduction in cell viability incubated for 24 hrs by CCK8 assay; type: toxicity, cell-based, Vero C1008; conditions: chlorocebus sabaeus
Procedure, shortened: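 Vero E6 cells (2 × 10^4/well) exposed to graded compound concentrations for 24 h. Relative surviving cell number measured by CCK-8.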

Question: For `Cc1nc2ccccc2nc1C(=O)N[C@@H](Cc1ccccc1)C(=O)N[C@H](C=O)C[C@@H]1CCNC1=O`, which CC50 at 24 h is on record?
Answer: 603 µM

Question: Which CC50 at 24 h does the source give for `O=C[C@H](C[C@@H]1CCNC1=O)NC(=O)[C@H](Cc1ccccc1)NC(=O)C1=Cc2cc(Cl)ccc2OC1` here?
Answer: 299 µM

Question: Which CC50 at 24 h does the source give for `Cc1cc(C(=O)N[C@H](C(=O)N[C@@H](Cc2ccccc2)C(=O)N[C@H](C=O)C[C@@H]2CCNC2=O)C(C)C)no1` here?
Answer: > 1000 µM

Question: With `CC(C)[C@H](NC(=O)c1cc2ccccc2o1)C(=O)N[C@@H](Cc1ccccc1)C(=O)N[C@H](C=O)C[C@@H]1CCNC1=O` as the compound, how does the CC50 at 24 h read?
Answer: > 1000 µM

tested on: SARS-CoV-2; assay: Antiviral activity against SARS Cov-2 infected in Vero E6 cells assessed as reduction in viral RNA replication measured 24 hrs post infection by qRT-PCR analysis; type: functional, organism-based; conditions: Severe acute respiratory syndrome coronavirus 2, Vero C1008, 24 h

Question: For `Cc1nc2ccccc2nc1C(=O)N[C@@H](Cc1ccccc1)C(=O)N[C@H](C=O)C[C@@H]1CCNC1=O`, which EC50 is on record?
Answer: 440 nM

Question: With `O=C[C@H](C[C@@H]1CCNC1=O)NC(=O)[C@H](Cc1ccccc1)NC(=O)C1=Cc2cc(Cl)ccc2OC1` as the compound, how does the EC50 read?
Answer: 250 nM

Question: Which EC50 does the source give for `Cc1cc(C(=O)N[C@H](C(=O)N[C@@H](Cc2ccccc2)C(=O)N[C@H](C=O)C[C@@H]2CCNC2=O)C(C)C)no1` here?
Answer: > 2000 nM

Question: With `CC(C)[C@H](NC(=O)c1cc2ccccc2o1)C(=O)N[C@@H](Cc1ccccc1)C(=O)N[C@H](C=O)C[C@@H]1CCNC1=O` as the compound, how does the EC50 read?
Answer: 5620 nM

Reference: ChEMBL document CHEMBL5038578, “Design, Synthesis, and Biological Evaluation of Peptidomimetic Aldehydes as Broad-Spectrum Inhibitors against Enterovirus and SARS-CoV-2” (J Med Chem, 2022)
